Assay results: ChEMBL document CHEMBL1133351, “Synthesis and evaluation of vitamin D-based cationic lipids for gene delivery in vitro” (2000)

What was measured:
HeLa = experiment: Transfection activity of compound was tested in human cervical adenocarcinoma (HeLa) cells (Level of luciferase gene expression is expressed as mean of relative light units (RLU) per well); format: functional
In short: (§1)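 Cationic lipid:DOPE (1:1 molar) films hydrated in PBS pH 7.4 (5 mM cationic lipid), bath-sonicated. pCMV-Luc (CMV-driven firefly luciferase) 1 µg in serum-free CHO-S-SFM mixed with 5 nmol lipid in HBSS, 5–10 min RT. Cells 5×10^4/well seeded 24 h prior; 5 h exposure, then FBS; medium replaced at 24 h; lysed 24 h later; luciferase luminescence (10 s), RLU/well, mean of triplicates.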

[1] = Transfection activity of compound was tested in lewis lung carcinoma (3LL) cells (Level of luciferase gene expression is expressed as mean of relative light units (RLU) per well); format: functional, cell-based; settings: Mus musculus; in short: as §1
HEK293 = experiment: Transfection activity of compound was tested in human embryonic kidney (293) cells (Level of luciferase gene expression is expressed as mean of relative light units (RLU) per well); format: functional; in short: as §1
NIH3T3 = experiment: Transfection activity of compound was tested in murine embryonic fibroblast (NIH3T3) cells (Level of luciferase gene expression is expressed as mean of relative light units (RLU) per well); format: functional, Mus musculus; in short: as §1

## C=C1CC[C@H](OC(=O)NCCN(C)C)C/C1=C/C=C1\CCC[C@]2(C)[C@@H]([C@H](C)/C=C/[C@H](C)C(C)C)CC[C@@H]12.Cl
HeLa
  RLU/well: 2.6e+06
[1]
  RLU/well: 800000
HEK293
  RLU/well: 3.9e+06
NIH3T3
  RLU/well: 270000

## C=C1CC[C@H](OC(=O)NCC[N+](C)(C)C)C/C1=C/C=C1\CCC[C@]2(C)[C@@H]([C@H](C)CCCC(C)C)CC[C@@H]12.[I-]
HeLa
  RLU/well: 18000
[1]
  RLU/well: 5300
HEK293
  RLU/well: 560000
NIH3T3
  RLU/well: 570000

## C=C1CC[C@H](OC(=O)NCCN(C)C)C/C1=C/C=C1\CCC[C@]2(C)[C@@H]([C@H](C)CCCC(C)C)CC[C@@H]12.Cl
HeLa
  RLU/well: 290000
[1]
  RLU/well: 220000
HEK293
  RLU/well: 1.1e+06
NIH3T3
  RLU/well: 120000

## C=C1CC[C@H](OC(=O)NCCCCN)C/C1=C/C=C1\CCC[C@]2(C)[C@@H]([C@H](C)/C=C/[C@H](C)C(C)C)CC[C@@H]12.Cl
HeLa
  RLU/well: 930000
[1]
  RLU/well: 610000
HEK293
  RLU/well: 6.3e+07
NIH3T3
  RLU/well: 2.1e+06

## C=C1CC[C@H](OC(=O)NCCN(CCN)CCN)C/C1=C/C=C1\CCC[C@]2(C)[C@@H]([C@H](C)/C=C/[C@H](C)C(C)C)CC[C@@H]12.Cl
HeLa
  RLU/well: 540000
[1]
  RLU/well: 590000
HEK293
  RLU/well: 4.8e+07
NIH3T3
  RLU/well: 1.9e+06

## C=C1CC[C@H](OC(=O)NCCCCN)C/C1=C/C=C1\CCC[C@]2(C)[C@@H]([C@H](C)CCCC(C)C)CC[C@@H]12.Cl
HeLa
  RLU/well: 1.7e+06
[1]
  RLU/well: 820000
HEK293
  RLU/well: 4.7e+07
NIH3T3
  RLU/well: 7.8e+06

## C=C1CC[C@H](OC(=O)NCCN(CCN)CCN)C/C1=C/C=C1\CCC[C@]2(C)[C@@H]([C@H](C)CCCC(C)C)CC[C@@H]12.Cl
HeLa
  RLU/well: 1.4e+06
[1]
  RLU/well: 150000
HEK293
  RLU/well: 3.2e+07
NIH3T3
  RLU/well: 690000

## C=C1CC[C@H](OC(=O)NCC[N+](C)(C)C)C/C1=C/C=C1\CCC[C@]2(C)[C@@H]([C@H](C)/C=C/[C@H](C)C(C)C)CC[C@@H]12.[I-]
HeLa
  RLU/well: 38000
[1]
  RLU/well: 4000
HEK293
  RLU/well: 1.6e+06
NIH3T3
  RLU/well: 180000
